Tests used:
K562 cell line = test: CCK-8 antiproliferative assay, K562; assay type: cell-based; settings: for IC50 / inhibition at 0.1 µM / inhibition at 1 µM: Homo sapiens, K562, 72 h; for IC50: read-out: IC50 (µM) K562; for inhibition at 0.1 µM / inhibition at 1 µM: read-out: Inhibition rate (%); for fold decrease in antiproliferative activities of K562 cell lines: relative to 12d
In short: (§1)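 Cells were grown in RPMI-1640 with 10% FBS at 37 °C in 5% CO2. About 3.5 × 10^3 cells/well were seeded, grown 24 h, then given test compound at several concentrations for 72 h in triplicate wells. CCK-8 was added for 2–3 h and OD read at 450 nm to give inhibition rate or IC50. K562 screen: mean of ≥2 independent experiments. Five-line panel: mean ± SD of three.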

A549 = test: CCK-8 antiproliferative assay, A549; assay type: cell-based; settings: Homo sapiens, A549, 72 h, read-out: IC50 (µM) A549
In short: as §1

Hela = test: CCK-8 antiproliferative assay, Hela; assay type: cell-based; settings: Homo sapiens, HeLa, 72 h, read-out: IC50 (µM) Hela
In short: as §1

H22 = test: CCK-8 antiproliferative assay, H22; assay type: cell-based, mouse; settings: Mus musculus, H22, 72 h, read-out: IC50 (µM) H22
In short: as §1

normal cell line HFL-1 = test: CCK-8 assay, normal cell line HFL-1; assay type: cell-based; settings: Homo sapiens, HFL1, 72 h, read-out: IC50 (µM) HFL-1
In short: as §1

[1] = test system: colchicine binding site on tubulin; test: [3H]-colchicine competition scintillation proximity assay; settings: tubulin 1 µM, [3H]-colchicine 5 µM
In short: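 Competition scintillation proximity assay. Test compound was added to buffer (80 mM PIPES pH 6.8, 1 mM EGTA, 1 mM MgCl2, 10% glycerol, 1 mM GTP) containing tubulin 1 µM, then [3H]-colchicine 5 µM. After 2 h incubation, streptavidin-labelled SPA beads were added and radioactivity counted. Percent inhibition of colchicine binding was reported as mean ± SD of three independent experiments.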

H22 allograft = H22 allograft mice model, in vivo antitumor effect; settings: 20 mg/kg i.v. once a day, three weeks, by tumour weight
In short: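 H22 cells in log phase (1 × 10^7 cells/mL, 0.1 ml) were injected s.c. into the right flank. Tumour size and body weight were recorded every two days. Mice were sacrificed at about 21 days. TGI (%) = (1 − Wt/Wc) × 100, using mean tumour weights.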

SMILES	inhibition at 0.1 µM (K562 cell line)	inhibition at 1 µM (K562 cell line)	further results
COc1ccc(/C=C\c2cc(OC)c(OC)c(OC)c2)cc1O [CA-4, Combretastatin A-4, reference compound]	88.3%	92%	IC50 (K562 cell line): 0.004 ± 0.001 µM; IC50 (A549): 0.032 ± 0.005 µM; IC50 (Hela): 0.026 ± 0.006 µM; IC50 (H22): 0.01 ± 0.002 µM; IC50 (normal cell line HFL-1): 0.139 ± 0.017 µM; Inhibition (%) of colchicine binding ([1]; compound 1 µM): 78.55 ± 1.85%; Inhibition (%) of colchicine binding ([1]; compound 5 µM): 87.35 ± 1.37%; tumour growth inhibition (TGI) value (H22 allograft): 59.19%
COc1ccc(CC2Cc3cc(OC)c(OC)c(OC)c3C2)cc1 (stereo not drawn) [Compound 12a, 4,5,6-trimethoxy-2–(4-methoxybenzyl)-2,3-dihydro-1H-indene]	5.71%	72.4%	
COc1ccc(CC2Cc3cc(OC)c(OC)c(OC)c3C2)cc1OC (stereo not drawn) [Compound 12b, 2–(3,4-dimethoxybenzyl)-4,5,6-trimethoxy-2,3-dihydro-1H-indene]	5.8%	15.2%	
COc1cc(CC2Cc3cc(OC)c(OC)c(OC)c3C2)cc(OC)c1OC (stereo not drawn) [Compound 12c, 4,5,6-trimethoxy-2–(3,4,5-trimethoxybenzyl)-2,3-dihydro-1H-indene]	6.96%	9.48%	
COc1ccc(CC2Cc3cc(OC)c(OC)c(OC)c3C2)cc1F (stereo not drawn) [Compound 12e, 2–(3-fluoro-4-methoxybenzyl)-4,5,6-trimethoxy-2,3-dihydro-1H-indene]	10.2%	67%	
COc1cc2c(c(OC)c1OC)CC(Cc1ccc(C)c(F)c1)C2 (stereo not drawn) [Compound 12f, 2–(3-fluoro-4-methylbenzyl)-4,5,6-trimethoxy-2,3-dihydro-1H-indene]	6.65%	72%	
COc1cc2c(c(OC)c1OC)CC(Cc1ccc(F)c(F)c1)C2 (stereo not drawn) [Compound 12g, 2–(3,4-difluorobenzyl)-4,5,6-trimethoxy-2,3-dihydro-1H-indene]	4.71%	7.74%	
COc1cc2c(c(OC)c1OC)CC(Cc1ccc(N)c(C)c1)C2 (stereo not drawn) [Compound 12h, 2-methyl-4-((4,5,6-trimethoxy-2,3-dihydro-1H-inden-2-yl)methyl)aniline]	2.25%	79.8%	
COc1cc2c(c(OC)c1OC)CC(Cc1ccc(C)c(C)c1)C2 (stereo not drawn) [Compound 12i, 2–(3,4-dimethylbenzyl)-4,5,6-trimethoxy-2,3-dihydro-1H-indene]	3%	66%	
COc1ccc(CC2Cc3cc(OC)c(OC)c(OC)c3C2)cc1N (stereo not drawn) [Compound 12j, 2-methoxy-5-((4,5,6-trimethoxy-2,3-dihydro-1H-inden-2-yl)methyl)aniline]	68.7%	86.6%	IC50 (K562 cell line): 0.068 ± 0.006 µM; IC50 (A549): 0.212 ± 0.013 µM; IC50 (Hela): 0.136 ± 0.011 µM; IC50 (H22): 0.093 ± 0.005 µM; IC50 (normal cell line HFL-1): 0.59 ± 0.062 µM
COc1ccc(CC2Cc3cc(OC)c(OC)c(OC)c3C2)cn1 (stereo not drawn) [Compound 12k, 2-methoxy-5-((4,5,6-trimethoxy-2,3-dihydro-1H-inden-2-yl)methyl)pyridine]	4.12%	13.9%	
COc1cc2c(c(OC)c1OC)CC(Cc1ccccc1)C2 (stereo not drawn) [Compound 12l, 2-benzyl-4,5,6-trimethoxy-2,3-dihydro-1H-indene]	1.03%	7.29%	
COc1cc2c(c(OC)c1OC)CC(Cc1ccc(O)cc1)C2 (stereo not drawn) [Compound 12m, 4-((4,5,6-trimethoxy-2,3-dihydro-1H-inden-2-yl)methyl)phenol]	2.9%	16.4%	
COc1cc2c(c(OC)c1OC)CC(Cc1ccc(N)cc1)C2 (stereo not drawn) [Compound 12n, 4-((4,5,6-trimethoxy-2,3-dihydro-1H-inden-2-yl)methyl)aniline]	5.81%	78.8%	
COc1cc2c(c(OC)c1OC)CC(Cc1ccc(N(C)C)cc1)C2 (stereo not drawn) [Compound 12o, N,N-dimethyl-4-((4,5,6-trimethoxy-2,3-dihydro-1H-inden-2-yl)methyl)aniline]	5.65%	6.97%	
COc1cc2c(c(OC)c1OC)CC(Cc1ccc(C(F)(F)F)cc1)C2 (stereo not drawn) [Compound 12p, 4,5,6-trimethoxy-2–(4-(trifluoromethyl)benzyl)-2,3-dihydro-1H-indene]	12.6%	15.4%	
COc1cc2c(c(OC)c1OC)CC(Cc1ccc3c(c1)CCO3)C2 (stereo not drawn) [Compound 12q, 5-((4,5,6-trimethoxy-2,3-dihydro-1H-inden-2-yl)methyl)-2,3-dihydrobenzofuran]	83.6%	91.9%	IC50 (K562 cell line): 0.079 ± 0.009 µM; IC50 (A549): 0.22 ± 0.015 µM; IC50 (Hela): 0.183 ± 0.009 µM; IC50 (H22): 0.104 ± 0.004 µM; IC50 (normal cell line HFL-1): 0.398 ± 0.023 µM
COc1cc2c(c(OC)c1OC)CC(Cc1cccc3[nH]ccc13)C2 (stereo not drawn) [Compound 12s, 4-((4,5,6-trimethoxy-2,3-dihydro-1H-inden-2-yl)methyl)-1H-indole]	9.67%	67.1%	
COc1cc2c(c(OC)c1OC)CC(Cc1ccc3[nH]ccc3c1)C2 (stereo not drawn) [Compound 12t, 5-((4,5,6-trimethoxy-2,3-dihydro-1H-inden-2-yl)methyl)-1H-indole]	50.4%	88.6%	IC50 (K562 cell line): 0.176 ± 0.024 µM; IC50 (A549): 0.277 ± 0.029 µM; IC50 (Hela): 0.284 ± 0.014 µM; IC50 (H22): 0.254 ± 0.02 µM; IC50 (normal cell line HFL-1): 0.552 ± 0.075 µM
COc1cc2c(c(OC)c1OC)CC(Cc1ccc3cc[nH]c3c1)C2 (stereo not drawn) [Compound 12u, 6-((4,5,6-trimethoxy-2,3-dihydro-1H-inden-2-yl)methyl)-1H-indole]	10.8%	83.9%	
COc1cc2c(c(OC)c1OC)CC(Cc1cccc3c1ccn3C)C2 (stereo not drawn) [Compound 12v, 1-methyl-4-((4,5,6-trimethoxy-2,3-dihydro-1H-inden-2-yl)methyl)-1H-indole]	5.02%	28.5%	
COc1cc2c(c(OC)c1OC)CC(Cc1ccc3c(ccn3C)c1)C2 (stereo not drawn) [Compound 12w, 1-methyl-5-((4,5,6-trimethoxy-2,3-dihydro-1H-inden-2-yl)methyl)-1H-indole]	10%	85.8%	
COc1cc2c(c(OC)c1OC)CC(Cc1ccc3ccn(C)c3c1)C2 (stereo not drawn) [Compound 12x, 1-methyl-6-((4,5,6-trimethoxy-2,3-dihydro-1H-inden-2-yl)methyl)-1H-indole]	12.5%	74.9%	
COc1ccc(CC2Cc3cc(OC)c(OC)cc3C2)cc1O [Compound 15a, 5-((5,6-dimethoxy-2,3-dihydro-1H-inden-2-yl)methyl)-2-methoxyphenol]	45.6%	81.5%	IC50 (K562 cell line): 0.192 ± 0.013 µM; fold decrease in antiproliferative activities of K562 cell lines (K562 cell line): about 7 fold; IC50 (A549): 0.753 ± 0.04 µM; IC50 (Hela): 0.317 ± 0.027 µM; IC50 (H22): 0.307 ± 0.015 µM; IC50 (normal cell line HFL-1): 5 ± 0.306 µM
COc1ccc(CC2Cc3cc(O)c(OC)cc3C2)cc1O (stereo not drawn) [Compound 15b, 2–(3-hydroxy-4-methoxybenzyl)-6-methoxy-2,3-dihydro-1H-inden-5-ol]	31.4%	89.2%	IC50 (K562 cell line): 0.425 ± 0.027 µM; fold decrease in antiproliferative activities of K562 cell lines (K562 cell line): ~15 fold; IC50 (A549): 2.01 ± 0.117 µM; IC50 (Hela): 3.17 ± 0.108 µM; IC50 (H22): 0.575 ± 0.041 µM; IC50 (normal cell line HFL-1): 11.3 ± 1.4 µM
COc1ccc(CC2Cc3c(cc(OC)c(OC)c3OC)O2)cc1O (stereo not drawn) [Compound 15c, 2-methoxy-5-((4,5,6-trimethoxy-2,3-dihydrobenzofuran-2-yl)methyl)phenol]	52.1%	87.5%	IC50 (K562 cell line): 0.1 ± 0.007 µM; IC50 (A549): 0.341 ± 0.064 µM; IC50 (Hela): 0.309 ± 0.032 µM; IC50 (H22): 0.114 ± 0.023 µM; IC50 (normal cell line HFL-1): 3.58 ± 0.548 µM
COc1ccc(CC2Cc3cc(OC)c(OC)c(OC)c3C2=O)cc1O (stereo not drawn) [Compound 15d, 2–(3-hydroxy-4-methoxybenzyl)-5,6,7-trimethoxy-2,3-dihydro-1H-inden-1-one]	39%	63%	IC50 (K562 cell line): 0.774 ± 0.051 µM; IC50 (A549): 2.95 ± 0.154 µM; IC50 (Hela): 3.41 ± 0.186 µM; IC50 (H22): 1.13 ± 0.058 µM; IC50 (normal cell line HFL-1): 6.96 ± 0.843 µM
